Assay: Toxicity liver stage against HepG2, at 10uM
Type: cell-based
Set-up: test concentration 10 uM, cell line HepG2-A16-CD81EGFP
Details: human, HepG2-A16-CD81EGFP cells; read-out: INHIBITION
Method in brief: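 Uninfected HepG2-A16-CD81EGFP cells, 3 × 10^3 per well, 1536-well, plated on prespotted compound at 10 μM final, parasite-free screening media added to match infected plates; puromycin 10 μM positive, DMSO 0.5% negative; run in parallel with 48 h PbLuc assay at 37 °C, 5% CO2; viability by CellTiter-Glo luminescence, normalized to controls.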

| Compound | cytotoxicity at 10 µM [%] |
| --- | --- |
| CCN1CCN(C(C)CNC(=O)Nc2nnc(C)s2)CC1 (stereo not drawn) | -12.2 |
| CC(C)(C)c1coc([C@@H]2COCCN2Cc2cnc3ccccc3c2)n1 | 10.9 |
| O=C1CN(C(=O)OCc2ccccc2)CC(O)CN1Cc1ccco1 (stereo not drawn) | -9.92 |
| Cc1cc(C)n2c(CCCNS(=O)(=O)c3ccccc3)nnc2n1 | 1.18 |
| COc1ccc2cnn(CC(=O)NCC3CCCO3)c(=O)c2c1OC (stereo not drawn) | 4.81 |
| N#Cc1cccnc1OC1CCN(C(=O)c2cc(C3CC3)on2)CC1 | 0.253 |
| COCCN1C[C@H]2CCN(C(=O)Nc3ccccc3C)CC[C@H]2S1(=O)=O | 0.64 |
| COc1cccc(N2CC3(CCN(c4cc(OC)ncn4)C3)CC2=O)c1 (stereo not drawn) | 21.7 |
| CN(C)C(=O)CNC(=O)c1nc2c(s1)CCCN2Cc1ccccc1 | 8.13 |
| CC(=O)N1CCCc2sc(C(=O)Nc3ccc(C)nc3)nc21 | 7.46 |
| O=C(NC1CCCC1)c1nc2c(o1)CN(C(=O)CO)C2 | 10 |
| CS(=O)(=O)N1CCC2(CC1)CC(OCC1CCOCC1)CO2 (stereo not drawn) | 8.16 |
| CCS(=O)(=O)N1CC[C@H]2OCC[C@@]2(c2nnc(C)o2)C1 | 7.95 |
| Cc1noc(C2CN(S(=O)(=O)C3CC3)Cc3ccnn3C2)n1 (stereo not drawn) | 7.19 |
| CC1=N[C@@]2(CC[C@@H]3CN(C(=O)NC(C)C)C[C@@H]32)C(=O)N1CC(C)C | 7.74 |
| O=C1CCCN1CC1CN(C(=O)N2CCOCC2)Cc2nccn2C1 (stereo not drawn) | -1.05 |
| CCc1nc(C#N)c(N2CCC(c3nc(-c4ccccc4)no3)CC2)o1 | 0.689 |
| Cc1oc(-c2nc(C#N)c(NC(C)C)o2)cc1S(=O)(=O)N1CCCC1 | 5.61 |
| CC(C)n1cc(N2CC(C(=O)N3CCN(C)CC3)CC2=O)cn1 (stereo not drawn) | 1.44 |
| CCC(=O)N1CCCCC1c1nc(O)c2c(n1)CN(C(=O)C1CC1)CC2 (stereo not drawn) | 1.23 |
| NC(=O)Nc1cccc(F)c1C(=O)NC1CCCC1 | -8.64 |
| Cc1nnc(CN(C)CCc2nc(-c3cccc(Cl)c3)no2)n1C | 2.53 |

| Compound | cytotoxicity at 10 µM [%] |
| --- | --- |
| Cc1cc(NC(=O)NC(C)CN2CCN(c3ccccc3)CC2)on1 (stereo not drawn) | 11.5 |
| FCCOc1cccc(NCc2c[nH]nc2-c2cccnc2)c1 | 1.14 |
| COC(=O)c1sc2cccc(F)c2c1CNC(=O)C1CC1 | -11.4 |
| CCc1nc2n(n1)CCCC2Nc1nc(C(C)C)ns1 (stereo not drawn) | 3.88 |
| OCC1CCN(Cc2cc3c(cc2Br)OCCO3)CC1 | 6.84 |
| Cc1cccc(C)c1NC(=O)CN(C)C(C)c1nc(C(C)(C)C)no1 (stereo not drawn) | -6.85 |
| CCCn1nc2c(cc1=O)CN(Cc1nc(C)c3ccccc3n1)CC2 | -2.45 |
| CNC(=O)c1ccc(CNCc2ccc(SC)c(OC)c2)cc1 | 0.838 |
| Cn1nc2c(cc1=O)CN(c1ncnc3ccsc13)CC2 | 9.3 |
| CC(C)c1nn(C)c(N(C)C)c1CNC1CCN(CC2CC2)CC1 | 8.96 |
| CSCC(C)CNC(=O)N1CCSC(C)(C)C1 (stereo not drawn) | 0.873 |
| Cc1ccc2c(c1)OCCCC2NC1CCN(C)CC1 (stereo not drawn) | 10.4 |
| NC(=O)C(NC(=O)c1cc(Br)c[nH]1)c1ccccc1 (stereo not drawn) | 0.172 |
| CC(C)(C)C(C#N)NC(=O)c1ccc(Oc2cccnc2)cc1 (stereo not drawn) | 5.21 |
| CN1Cc2ccccc2CC2(CCN(Cc3nccn3C)CC2)C1=O | 7.81 |
| CCN(C(=O)c1nc2c(s1)CCCN2c1ccc(C)nn1)C(C)C | 3.86 |
| Cn1cc(CN2Cc3cn(C)nc3C(COCC3CC3)C2)cn1 (stereo not drawn) | -69.8 |
| Cc1nc(CN2C(=O)CC[C@@H]3[C@H]2CCN3C(=O)c2ccno2)cs1 | -82.7 |
| Cn1cccc1C(=O)N1CCc2ncnc(N3CCOCC3)c2CC1 | -74.3 |
| O=C(c1cccs1)N1CC[C@H]2[C@@H]1CCC(=O)N2c1cccnc1 | -74.3 |
| O=C(c1cscn1)N1CCC2(CC1)CN(c1ccccn1)CCO2 | -71 |
| Cc1ccc(CN2CCCC23CCN(S(=O)(=O)c2ccccc2)C3)o1 (stereo not drawn) | 0.642 |

| Compound | cytotoxicity at 10 µM [%] |
| --- | --- |
| CN1C(=O)C2(CCN(CCO)C2)c2ccccc21 (stereo not drawn) | 5.84 |
| O=C(Cc1ccsc1)N1CCCC(CNS(=O)(=O)Cc2ccccc2)C1 (stereo not drawn) | 4.24 |
| CSCCCN1C(=O)CC[C@H]2CN(Cc3ncc[nH]3)CC[C@H]21 | 7.4 |
| CN(Cc1ccc(CCC(C)(C)O)cc1)CC1(CO)CC1 | -4.32 |
| O=C(CC1C=CCC1)N1CCc2ncnc(NCc3ccon3)c2CC1 (stereo not drawn) | 22.8 |
| Cc1cc(C)c(C(=O)N2CCCC(C(=O)CCc3ccccc3)C2)cn1 (stereo not drawn) | -7.12 |
| Cc1ccsc1CN(CCCC(F)(F)F)Cc1ccccn1 | 0.107 |
| COc1ccc(Cn2cc(C(=O)N(C)Cc3ccn[nH]3)nn2)cc1 | 8.95 |
| Fc1ccccc1-c1noc2c1CN(CCN1CCOCC1)CC2 | 0.0119 |
| O=C(NCCn1cccc1)C1CCCN(C2CCCC2)C1 (stereo not drawn) | 0.301 |
| O=C1CCC2(CCCN(Cc3nnc(C4CC4)o3)C2)CN1CCO (stereo not drawn) | 5.14 |
| CCn1c(CN(C)C)nnc1C1CCN(c2nccc(NC)n2)CC1 | 7.36 |
| O=C(NCc1csc(Cc2ccccc2)n1)C1NCCc2[nH]cnc21 (stereo not drawn) | -4.32 |
| CCCN1CCC(Cc2noc(-c3cccnc3OC)n2)CC1 | -11.1 |
| Cc1ccc(OC2(C(=O)O)CCN(C(=O)CCc3ccco3)CC2)cn1 | 1.33 |
| CC(C)(C)c1ccn(C2(C(=O)O)CCN(c3ccnc(N)n3)CC2)n1 | 3.63 |
| COc1ccc(N2CCN(C(=O)CCn3nccc3C)C(C)C2)cc1 (stereo not drawn) | 14.3 |
| CC(C)CN1CCN(C)C(CCO)C1 (stereo not drawn) | 1.84 |
| CC(C)CC(=O)N1CCCCC(NC(=O)CCc2cccnc2)C1 (stereo not drawn) | -1.62 |
| CSc1ncc(CN2CC(Oc3c(C)cccc3C)C2)cn1 | 10.3 |
| COCCN(CC(N)=O)CC1CCCN(C2Cc3ccccc3C2)C1 (stereo not drawn) | -3.01 |
| CN1CCC(Cc2noc(-c3cccc4c3OCC4)n2)CC1 | -4.71 |

| Compound | cytotoxicity at 10 µM [%] |
| --- | --- |
| O=C1N(Cc2ccc(F)c(F)c2)CCCC1(O)CNCc1ncc[nH]1 (stereo not drawn) | -4.27 |
| Cc1noc(C(C)C)c1C(=O)NCc1cccnc1 | 3.93 |
| Cc1oc(C(=O)O)cc1S(=O)(=O)Nc1ccccc1F | -2.8 |
| CC(C(=O)NCCN1CCN(C)CC1)n1cncn1 (stereo not drawn) | 0.449 |
| CC(NC(=O)CSCC#N)c1ccc(Cl)cc1 (stereo not drawn) | -2.13 |
| Cc1cc(C)n(C2CCCN(C(=O)c3csc(C4CC4)n3)C2)n1 (stereo not drawn) | -2.51 |
| Cc1ncc2c(n1)CN(CC(=O)Nc1nnc(C)s1)CC2 | 0.153 |
| O=C(CCS(=O)(=O)c1ccccc1)N1CCCC(n2cccn2)C1 (stereo not drawn) | -14.7 |
| COc1cc(C(=O)NCc2ccc3c(c2)CCCN3C)cc(OC)c1Br | -6.69 |
| Cc1sc(-c2ccco2)nc1C(=O)N1CCCC1Cn1cccn1 (stereo not drawn) | -11.2 |
| CC(C)(C)c1nc(CN(Cc2cccs2)C2CCS(=O)(=O)C2)no1 (stereo not drawn) | -3.63 |
| COc1ccc(C2=CCN(C(=O)C3CCN(C)C(=O)C3)CC2)cc1 (stereo not drawn) | -9.09 |
| Cc1nc(CN(Cc2ccccc2)C2CCS(=O)(=O)C2)oc1C (stereo not drawn) | -8.13 |
| N#Cc1ccc(F)c(CN2CCCC2Cn2cnc3ccccc32)c1 (stereo not drawn) | 0.224 |
| Cc1noc(CN(Cc2ccc3c(c2)OCO3)Cc2ccc(C)o2)n1 | -0.194 |
| Cc1nnc(C(C)N2CCN(Cc3ccc4c(c3)OCO4)CC2)o1 (stereo not drawn) | -11.6 |
| Cc1nc(N2CCN(C(=O)c3ccsc3)CC2)c2cnn(C)c2n1 | -10.6 |
| Cc1cc(C)cc(N(C)S(=O)(=O)c2cc(C(=O)O)cs2)c1 | -10.4 |
| Cc1nccn1C1CCCN(C(=O)c2ccc3c(c2)NC(=O)CO3)C1 (stereo not drawn) | -11.5 |
| CC(=O)N(Cc1noc(C)n1)C1CCN(Cc2ccncc2Cl)C1 (stereo not drawn) | 5.87 |
| Cc1cc(S(=O)(=O)NCc2cccc(C(=O)N3CCCC3)c2)c(C)s1 | 3.13 |
| Cc1nc(CN2CCN(C(=O)c3sccc3C3CC3)CC2)cs1 | 3.61 |

| Compound | cytotoxicity at 10 µM [%] |
| --- | --- |
| Cc1noc(C)c1C(=O)N1C[C@H]2CCC[C@@]2(COc2ccccn2)C1 | -5.53 |
| CN(C)CCN1C(=O)CCCC12CCCN(C(=O)c1cc[nH]n1)C2 (stereo not drawn) | -0.225 |
| CN1CCOCC2(CCCN(C(=O)c3ccccc3F)C2)C1 (stereo not drawn) | -91.4 |
| O=C(N1CCOCC1)N1C[C@H]2CN(Cc3nccs3)C[C@H]2C1 | -80.8 |
| CCO[C@H]1CO[C@@]2(CCCN(S(=O)(=O)c3cccnc3)C2)C1 | -86.2 |
| CN(C)Cc1n[nH]c2c1CCN(Cc1cccs1)C2 | 1.63 |
| CC(C)N1C[C@@H]2CN(C(=O)NCc3ccccc3)CCC[C@]2(C(=O)O)C1 | 9.37 |
| Cc1cc(CN2CC[C@H]3C[C@H](C(=O)N4CCC(C)CC4)O[C@H]3C2)no1 | 1.34 |
| Cc1nc(CN2CCCC3(CCN(c4cccnc4)C3=O)C2)cs1 (stereo not drawn) | 0.574 |
| Cc1cnc(N2CCOCC3(CCN(c4ccccn4)C3)C2)nc1 (stereo not drawn) | 6.85 |
| CCN(C)c1ncnc2c1CCN(C(=O)Cc1ccccn1)CC2 | -3.26 |
| c1cnc(N2CCN3C[C@H](Oc4cncnc4)C[C@H]3C2)nc1 | 7.97 |
| CN1CCN(C(=O)[C@@H]2CC[C@@H]3[C@@H](CCN3c3ncccn3)O2)CC1 | 7.13 |
| Cc1ccc(CN2CC[C@@H]3OCCN(S(C)(=O)=O)[C@H]3CC2)s1 | 3.91 |
| O=C(CC1CC2(CCN(CC3CC3)CC2)c2ccccc21)NC1CCC1 (stereo not drawn) | -4.63 |
| Cn1cc(CN2C[C@@H]3COC[C@]3(CNC(=O)c3ccsc3)C2)cn1 | -0.0273 |
| c1cnc(N2CCC3(CCN(CC4CCOC4)C3)CC2)nc1 (stereo not drawn) | -0.877 |
| COCCN1CCC2(CCN(c3ncccn3)CC2)C1=O | 3.47 |
| CCn1cc2[nH]c(OC)c(CNC(=O)CCC3CCCC3)cc-2c1=O | -3.28 |
| COc1ccccc1-c1nnc2n1N=C(N)C(C#N)S2 (stereo not drawn) | 1.5 |
